This is an account of results in ChEMBL document CHEMBL1154190, “Development and screening of water-soluble analogues of progesterone and allopregnanolone in models of brain injury” (J Med Chem, 2009).

A short description of series [1]: Inhibition of glutamate-induced excitotoxicity in rat E18 cells assessed as reduction in cell death at 5 uM pretreated for 24 hrs before glutamate challenge measured after 24 hrs by MTT assay. Type of series: functional. In short, it runs like this:
(§1)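 Rat E18 primary cortical cells cultured 8-10 days in neurobasal medium, pretreated 24 h with compound (tested at 0.1-80 μM, DMSO <5 μL/mL medium), then glutamate 0.5 μM (in PBS pH 7.4) added for a further 24 h with compound still present. Viability by MTT formazan photometry; reduction in cell death vs glutamate-only control, mean ± SEM, ANOVA/Dunnett, p < 0.05.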
(In general: Formazan colour is commonly taken as a measure of viable cells.)

The nature of series [2]: Solubility in phosphate buffered saline. The series is classed as physicochemical. The essentials:
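Compound added in small portions to phosphate buffered saline at room temperature with stirring until a visible saturation end point; solubility reported as mg/mL.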

The subject of a further series is Rattus norvegicus. In words: Neuroprotective effect against traumatic brain injury-induced cerebral edema in rat assessed as decrease in edema level at 8 mg/kg administered intraperitoneally 1 hr post-TBI followed by second sc dose at 6 hrs post-TBI measured after 24 hrs relative to control. Type of series: functional. The arrangement: scale not given: the % may be the effect or the level left. The following applies: route intraperitoneal at 1 h, then subcutaneous at 6 h. In short, it runs like this:
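Bilateral medial frontal cortex contusion made with a pneumatic impactor in rats under isoflurane (5% induction, 2% maintenance, N₂O/O₂), body temperature held with a heating blanket. Dosing: 8 mg/kg in 22.5% w/v 2-hydroxypropyl-β-cyclodextrin, IP at 1 h, then SC at 6 h. Sham and vehicle groups included. At 24 h, pentobarbital overdose; pericontusional tissue dried at 60 °C, 0.3 atm for 24 h. Water % = (wet−dry)/wet×100; decrease vs vehicle, mean ± SEM.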

The nature of series [3]: Inhibition of glutamate-induced excitotoxicity in rat E18 cells assessed as reduction in cell death at 10 uM pretreated for 24 hrs before glutamate challenge measured after 24 hrs by MTT assay. The series is classed as functional. In short, it runs like this:
as §1

Series [4] in a line: Inhibition of glutamate-induced excitotoxicity in rat E18 cells assessed as reduction in cell death at 80 uM pretreated for 24 hrs before glutamate challenge measured after 24 hrs by MTT assay. Type of series: functional. In short, it runs like this: (§2)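 Rat E18 primary cortical neurons cultured 8-10 days in neurobasal medium, pretreated 24 h with compound (0.1-80 μM, DMSO, final DMSO <5 μL/mL), then glutamate 0.5 μM (in PBS pH 7.4) for 24 h with compound still present. Viability read by MTT formazan photometry; % reduction in cell death vs glutamate control, mean ± SEM, ANOVA with Dunnett's test.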

A short description of series [5]: Inhibition of glutamate-induced excitotoxicity in rat E18 cells assessed as reduction in cell death at 20 uM pretreated for 24 hrs before glutamate challenge measured after 24 hrs by MTT assay. Type of series: functional. The essentials: as §2
[6] abbreviates: phosphate buffered saline, read-out: solubility.

As a reminder, the inhibition is the change of the read-out against control, counted positive when it falls. Broadly, the solubility is the concentration that dissolves in the medium under given conditions. Take `CC(=O)[C@H]1CC[C@H]2[C@@H]3CCC4=C[C@@H](OC(=O)[C@@H]5CCCN5)CC[C@]4(C)[C@H]3CC[C@]12C.Cl`: the inhibition at 5 µM in series [1] worked out at 15%. Moreover, in series [2] (setting [6]), the solubility was found to be 1530 µg/mL.

For the compound `CC(=O)[C@H]1CC[C@H]2[C@@H]3CCC4=C/C(=N/OC(=O)[C@@H](N)C(C)C)CC[C@]4(C)[C@H]3CC[C@]12C.Cl`, in series [1], the inhibition at 5 µM was 27%. Besides, in the series with Rattus norvegicus, the Activity was determined as 57%. This compound also registered a solubility in series [2] (buffer) of 13000 µg/mL.

As for `CC(=O)[C@H]1CC[C@H]2[C@@H]3CC[C@H]4C[C@@H](OC(=O)[C@@H](N)C(C)C)CC[C@]4(C)[C@H]3CC[C@]12C.Cl`, the Activity with Rattus norvegicus was 40%. The solubility in series [2] (setting [6]) is below 50 µg/mL.

`CC(=O)[C@H]1CC[C@H]2[C@@H]3CCC4=C[C@@H](OC(=O)[C@@H](N)Cc5c[nH]c6ccccc56)CC[C@]4(C)[C@H]3CC[C@]12C`: in series [1], the inhibition at 5 µM stood at 1%.

For the compound `CC(=O)[C@H]1CC[C@H]2[C@@H]3CC[C@H]4C[C@H](OC(=O)[C@@H](N)C(C)C)CC[C@]4(C)[C@H]3CC[C@]12C.Cl`, the Activity in the series on Rattus norvegicus was 49%. Moreover, the solubility in series [2] (setting [6]) was below 50 µg/mL.

Regarding `CC(=O)[C@H]1CC[C@H]2[C@@H]3CCC4=C[C@@H](OC(=O)[C@H](C)N)CC[C@]4(C)[C@H]3CC[C@]12C.Cl`, the inhibition at 5 µM in series [1] worked out at 13%. Moreover, the solubility in series [2] (setting [6]) was found to be 3340 µg/mL.

As to `CC(=O)[C@H]1CC[C@H]2[C@@H]3CCC4=C/C(=N\OC(=O)[C@@H](N)C(C)C)CC[C@]4(C)[C@H]3CC[C@]12C.Cl`, the inhibition at 5 µM in series [1] turned out to be 34%. Also, the Activity in the series on Rattus norvegicus is given as 75%. The solubility in series [2] (setting [6]) is 15200 µg/mL.

Consider `CC(=O)[C@H]1CC[C@H]2[C@@H]3CCC4=C[C@@H](OC(=O)[C@@H](N)Cc5ccccc5)CC[C@]4(C)[C@H]3CC[C@]12C.Cl`, for which, in series [2] (setting [6]), the solubility was determined as 610 µg/mL.

Consider `CC(=O)[C@H]1CC[C@H]2[C@@H]3CCC4=C[C@@H](OC(=O)[C@@H](N)C(C)C)CC[C@]4(C)[C@H]3CC[C@]12C.Cl`, for which the inhibition at 5 µM in series [1] was 8%. In addition, the solubility in series [2] (setting [6]) was 3850 µg/mL.

In the case of `CC(=O)[C@H]1CC[C@H]2[C@@H]3CC[C@@H]4C[C@H](OC(=O)[C@@H](N)C(C)C)CC[C@]4(C)[C@H]3CC[C@]12C.Cl`, the Activity with Rattus norvegicus stood at 31%. In series [2] (setting [6]), the solubility is 300 µg/mL.

`CC(=O)[C@H]1CC[C@H]2[C@@H]3CC[C@@H]4C[C@@H](OC(=O)[C@@H](N)C(C)C)CC[C@]4(C)[C@H]3CC[C@]12C.Cl`: the Activity in the series on Rattus norvegicus was 11%. Further, the solubility in series [2] (setting [6]) is below 50 µg/mL.

On to `CC(C)[C@H](N)C(=O)O[C@@H](C)[C@H]1CC[C@H]2[C@@H]3CCC4=CC(=O)CC[C@]4(C)[C@H]3CC[C@]12C`, for which the inhibition at 5 µM in series [1] was 23%. Moreover, the inhibition at 10 µM in series [3] was 30%.

As for `CC(=O)[C@H]1CC[C@H]2[C@@H]3CC[C@H]4C[C@H](O)CC[C@]4(C)[C@H]3CC[C@]12C` [BREXANOLONE], the inhibition at 5 µM in series [1] is -3%. Besides, the inhibition at 80 µM in series [4] turned out to be 40%. In series [2] (setting [6]), the solubility was below 50 µg/mL.

Turning to `CC(=O)[C@H]1CC[C@H]2[C@@H]3CCC4=CC(=O)CC[C@]4(C)[C@H]3CC[C@]12C` [PROGESTERONE], in series [1], the inhibition at 5 µM worked out at 4%. The inhibition at 20 µM in series [5] came to 42%. Also, the Activity with Rattus norvegicus was found to be 60%. Moreover, in series [2] (setting [6]), the solubility is below 50 µg/mL.
